Measured values reported in ChEMBL document CHEMBL1152677, “Combretastatin-like chalcones as inhibitors of microtubule polymerisation. Part 2: Structure-based discovery of alpha-aryl chalcones” (Bioorg Med Chem, 2009).

Experiments:
K562 [1] = experiment: Antiproliferative activity against human K562 cells after 5 days by MTT assay; type: functional, cell-based; conditions: K562, 120 h
Summary of the method: (§1)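 Cells at about 2000 cells/mL (set by doubling time) in RPMI with 10% v/v FCS; compound from DMSO stock, seven twofold serial dilutions plus drug-free control, triplicate wells, 37 °C 5% CO2 for 5 days. MTT (3 mg/mL in PBS) added for 3 h, formazan dissolved in DMSO, OD read at 540 and 690 nm; IC50 derived graphically as percentage of control growth.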

[2] = Inhibition of tubulin assembly by spectrophotometry
Summary of the method: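 Tubulin (10–15 μM stock) in 0.1 M Mes, 1 mM EGTA, 0.5 mM MgCl2, pH 6.6, with GTP, compound in DMSO, assembled on cold at 0 °C then moved to 37 °C. Absorbance at 350 nm followed for 30 min against drug/GTP buffer blanks; change in optical density relative to untreated control gives IC50 for assembly inhibition.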

[3] = Inhibition of tubulin assembly by turbidimetry assay
A549 = experiment: Antiproliferative activity against human A549 cells after 5 days by MTT assay; type: functional, cell-based; conditions: A549, 120 h; summary of the method: as §1
A2780 = experiment: Antiproliferative activity against human A2780 cells after 5 days by MTT assay; type: functional, cell-based; conditions: A2780, 120 h; summary of the method: as §1
K562 [4] = experiment: Cell cycle arrest in human K562 cells assessed as accumulation at G0/G1 phase at 10 uL after overnight incubation by propidium iodide staining-based flow cytometry; type: functional
Summary of the method: (§2)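 Fixed in cold 1:1 acetone:ethanol, washed in PBS, RNAse treated (37 °C, 15 min), stained with propidium iodide 50 µg/mL; DNA content read by flow cytometry, argon laser excitation 488 nm; percentage of cells per phase versus untreated control.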

K562 [5] = experiment: Cell cycle arrest in human K562 cells assessed as accumulation at S phase at 10 uL after overnight incubation by propidium iodide staining-based flow cytometry; type: functional; summary of the method: as §2
K562 [6] = experiment: Cell cycle arrest in human K562 cells assessed as accumulation at G2/M phase at 10 uL after overnight incubation by propidium iodide staining-based flow cytometry; type: functional; summary of the method: as §2
P388 = experiment: Antiproliferative activity against mouse P388 cells after 5 days by MTT assay; type: functional, cell-based; conditions: P388, 120 h; summary of the method: as §1
L1210 = experiment: Antiproliferative activity against mouse L1210 cells after 5 days by MTT assay; type: functional, cell-based; conditions: L1210, 120 h; summary of the method: as §1
K562 [7] = experiment: Cytotoxicity against human K562 cells; type: functional, cell-based
Summary of the method: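 K562 cells in RPMI with 10% v/v FCS, at about 2000 cells/mL. Drug in DMSO was serially diluted twofold to give seven concentrations, plus a drug-free control. Cells were plated in triplicate and incubated 5 days at 37 °C, 5% CO2. MTT (3 mg/mL stock) was added for 3 h, formazan dissolved in DMSO, and OD read at 540 and 690 nm. IC50 was found graphically as percent of control growth.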

[8] = Displacement of [3H]colchicine from tubulin

## COc1ccc(/C=C(/C(=O)c2cc(OC)c(OC)c(OC)c2)c2ccc(N(C)C)cc2)cc1
K562 [1]
  IC50: 150 nM

## COc1ccc(C=C(C(=O)c2cc(OC)c(OC)c(OC)c2)c2ccc(C)cc2)cc1O
K562 [1]
  IC50: 32 nM
[2]
  IC50: 2600 nM

## COc1cc2c(c(OC)c1OC)-c1ccc(OC)c(=O)cc1[C@@H](NC(C)=O)CC2 [COLCHICINE]
[3]
  IC50: 2600 nM

## COc1ccc(/C=C(/C(=O)c2cc(OC)c(OC)c(OC)c2)c2ccccc2O)cc1O
A549
  IC50: 50 nM
A2780
  IC50: 34 nM
K562 [4]
  Activity: 6.5%
K562 [5]
  Activity: 18.1%
K562 [6]
  Activity: 75.4%
P388
  IC50: 28 nM
L1210
  IC50: 36 nM
K562 [1]
  IC50: 49 nM
[2]
  IC50: 5500 nM

## COc1ccc(/C=C(/C(=O)c2cc(OC)c(OC)c(OC)c2)c2ccccc2O)cc1
K562 [1]
  IC50: 370 nM
[2]
  IC50: > 10000 nM

## COc1ccc(C=C(C(=O)c2cc(OC)c(OC)c(OC)c2)c2ccc(C)cc2)cc1F
K562 [1]
  IC50: 570 nM
[2]
  IC50: 4400 nM

## COc1ccc(C=C(C(=O)c2cc(OC)c(OC)c(OC)c2)c2ccccc2)cc1[N+](=O)[O-]
K562 [1]
  IC50: > 10000 nM

## COc1ccc(/C=C(/C(=O)c2cc(OC)c(OC)c(OC)c2)c2ccccc2O)cc1F
A549
  IC50: 140 nM
A2780
  IC50: 40 nM
K562 [4]
  Activity: 10.6%
K562 [5]
  Activity: 43.6%
K562 [6]
  Activity: 45.7%
P388
  IC50: 530 nM
L1210
  IC50: 60 nM
K562 [1]
  IC50: 60 nM
[2]
  IC50: 7200 nM

## COc1ccc(C=C(C(=O)c2cc(OC)c(OC)c(OC)c2)c2ccc(C)cc2)cc1[N+](=O)[O-]
K562 [1]
  IC50: 2430 nM

## COc1ccc(C(=Cc2ccccc2)C(=O)c2cc(OC)c(OC)c(OC)c2)cc1
K562 [1]
  IC50: 4920 nM

## COc1ccc(C=C(C(=O)c2cc(OC)c(OC)c(OC)c2)c2ccccc2)cc1F
K562 [1]
  IC50: 790 nM

## COc1ccc(/C=C(/C(=O)c2cc(OC)c(OC)c(OC)c2)c2ccc(OC)cc2OC)cc1
K562 [1]
  IC50: 90 nM

## COc1cc(C(=O)C(=Cc2ccccc2)c2ccc(C)cc2)cc(OC)c1OC
K562 [1]
  IC50: 2970 nM

## COc1ccc(/C=C(/C(=O)c2cc(OC)c(OC)c(OC)c2)c2ccccc2O)cc1O[Si](C)(C)C(C)(C)C
K562 [1]
  IC50: 380 nM
[2]
  IC50: > 10000 nM

## COc1ccc(/C=C(\C)C(=O)c2cc(OC)c(OC)c(OC)c2)cc1O
A549
  IC50: 10 nM
A2780
  IC50: 1.8 nM
K562 [4]
  Activity: 10.7%
K562 [5]
  Activity: 32.8%
K562 [6]
  Activity: 56.4%
P388
  IC50: 26 nM
L1210
  IC50: 11 nM
K562 [1]
  IC50: 4.4 nM
[2]
  IC50: 3300 nM
[3]
  IC50: 460 nM

## COc1ccc(C(=Cc2ccc(OC)c([N+](=O)[O-])c2)C(=O)c2cc(OC)c(OC)c(OC)c2)cc1
K562 [1]
  IC50: 2660 nM

## COc1ccc(/C=C(/C(=O)c2cc(OC)c(OC)c(OC)c2)c2ccccc2)cc1
K562 [1]
  IC50: 20 nM

## COc1ccc(/C=C\c2cc(OC)c(OC)c(OC)c2)cc1O [COMBRETASTATIN A4]
A549
  IC50: 7.8 nM
A2780
  IC50: 1.9 nM
K562 [4]
  Activity: 14%
K562 [5]
  Activity: 23.3%
K562 [6]
  Activity: 62.7%
P388
  IC50: 3.1 nM
L1210
  IC50: 2.3 nM
K562 [7]
  IC50: 1.4 nM
[8]
  Activity: 92%
K562 [1]
  IC50: 3.2 nM
[2]
  IC50: 3700 nM

## COc1cc(C(=O)C(=Cc2ccccc2)c2ccccc2)cc(OC)c1OC
K562 [1]
  IC50: 6300 nM

## COc1ccc(C(=Cc2ccc(OC)c(O)c2)C(=O)c2cc(OC)c(OC)c(OC)c2)cc1
A549
  IC50: 680 nM
A2780
  IC50: 10 nM
K562 [4]
  Activity: 10.8%
K562 [5]
  Activity: 34.6%
K562 [6]
  Activity: 54.6%
P388
  IC50: 20 nM
L1210
  IC50: 160 nM
K562 [1]
  IC50: 12 nM
[2]
  IC50: 2100 nM

## COc1ccc(C=C(C(=O)c2cc(OC)c(OC)c(OC)c2)c2ccc(C)cc2)cc1
K562 [1]
  IC50: 760 nM

## COc1ccc(/C=C(/C(=O)c2cc(OC)c(OC)c(OC)c2)c2ccc(OC)cc2)cc1
K562 [1]
  IC50: 40 nM

## COc1ccc(C(=Cc2ccc(OC)c(F)c2)C(=O)c2cc(OC)c(OC)c(OC)c2)cc1
K562 [1]
  IC50: 450 nM
[2]
  IC50: 4200 nM

## COc1ccc(C=C(C(=O)c2cc(OC)c(OC)c(OC)c2)c2ccc(OC)cc2)cc1
K562 [1]
  IC50: 500 nM
